In article PMC12034384 (ImmunoHorizons, 2025):

Key:
Jurkat = experiment: Cytotoxicity of peptides; assay type: cell-based, human; settings: Fig. S1; concentrations up to 100 μM
[1] = tested on: Ramos human B lymphoma cells; experiment: Spontaneous proliferation of Ramos cells; assay type: cell-based
murine B cells = experiment: IgM-mediated IL-6 and IL-10 production in murine B cells; assay type: cell-based; settings: compared with iCont-treated B cells
EAE mice = experiment: Experimental autoimmune encephalomyelitis; assay type: in vivo, C57BL/6 mice
Jurkat cells = experiment: IL-2 production after anti-CD3/anti-CD28 stimulation, ELISA; assay type: cell-based, human; settings: 30 min preincubation, immobilized anti-CD3 (3 μg/ml)/anti-CD28 (1 μg/ml) 48 h, n = 4
How it was run: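 Jurkat cells were kept in RPMI 1640 with 10% FBS and 50 μM 2-mercaptoethanol. They were preincubated 30 min with test peptide or control peptide, then stimulated 48 h on immobilized anti-human CD3 (OKT3, 3 μg/ml) plus anti-CD28 (CD28.8, 1 μg/ml). Human IL-2 in supernatant was measured by ELISA. Mean ± SEM of 4 independent experiments, Sidak's test.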

mice = experiment: Tolerability in treated mice; assay type: in vivo; settings: within the effective concentration range; data not shown
EL-4 cells = experiment: Spontaneous proliferation of EL-4 cells; assay type: cell-based, murine; settings: 30 min preincubation, WST-8, n = 3
How it was run: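 Murine EL-4 T lymphoma cells were grown in RPMI 1640 with 10% FBS and 50 μM 2-mercaptoethanol without stimulation. They were preincubated 30 min with test or control peptide, and spontaneous proliferation was read with WST-8 reagent. Mean ± SEM of 3 independent experiments; Sidak's multiple comparisons.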

STAP-1–ITK interaction = experiment: Coimmunoprecipitation, STAP-1–ITK interaction; assay type: binding, human; settings: Fig. 2G
murine CD4+ T cells = experiment: IL-2 production of murine CD4+ T cells after anti-CD3/anti-CD28, ELISA; assay type: cell-based; settings: 30 min preincubation, anti-CD3/anti-CD28 48 h, n = 4
How it was run: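 CD4⁺ T cells were purified from mouse spleen with a CD4⁺ isolation kit and cultured in RPMI 1640, 10% FBS, 50 μM 2-mercaptoethanol. After 30 min preincubation with test or control peptide, cells were stimulated 48 h on immobilized anti-mouse CD3 (145-2C11, 3 μg/ml) plus anti-CD28 (PV-1, 1 μg/ml). Mouse IL-2 in supernatant was measured by ELISA. Mean ± SEM, n = 4 independent experiments, Sidak's test.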

[2] = cited from earlier work
[3] = tested on: HeLa human epithelial-like cells; experiment: Spontaneous proliferation of HeLa cells; assay type: cell-based
[4] = EAE mice, 40 µg/mouse i.v., vs iCont, n = 5
[5] = EAE mice, day 14 after MOG immunization, vs iCont, n = 10 to 12
[6] = EAE mice, day 14 after MOG immunization, vs iCont, n = 10 to 14

Sequence: RRRRRRRRGGDLTCLTEQNSTEKNCAKFTL [N73-92]
- cytotoxicity (Jurkat): high cytotoxicity at the concentration of 100 μM

Sequence: RRRRRRRRGGEYEHYWTELRGTTLFFYTD [N41-59]
- cytotoxicity (Jurkat): did not show significant cytotoxicity up to the concentration of 100 μM

Sequence: RRRRRRRRGGPLYFEGFLLIKRSGYREYE [N26-43]
- cytotoxicity (Jurkat): high cytotoxicity from the concentration of 3 μM

Sequence: RRRRRRRRGGRRIFQERLKITALPLYFEGF [N12-31]
- cytotoxicity (Jurkat): high cytotoxicity from the concentration of 3 μM

Sequence: RRRRRRRRGGTDKKSIIYVDKLDIVDLTCL [N58-77]
- cytotoxicity (Jurkat): high cytotoxicity from the concentration of 3 μM

Sequence: RRRRRRRRGGTTLFF [iSP1]
- spontaneous proliferation [1]: did not inhibit
- IgM-mediated IL-6 production (murine B cells): no inhibition
- IgM-mediated IL-10 production (murine B cells): no inhibition
- area under the curve of EAE clinical score (EAE mice; 40 µg/mouse i.v. every other day, days 8–20, vs iCont, n = 20): significantly lower
- demyelination in spinal cord (Luxol Fast Blue staining) (EAE mice; [4]): suppressed
- immune cell infiltration in spinal cord (H&E staining) (EAE mice; [4]): suppressed
- frequency of Th1 cells (IFN-γ expressing) among CD4+ cells in CNS (EAE mice; [5]): significantly lower
- frequency of Th17 cells (IL-17 expressing) among CD4+ cells in CNS (EAE mice; [5]): significantly lower
- absolute number of Th1 cells (IFN-γ expressing CD4+ T cells) in CNS (EAE mice; [6]): significantly lower
- absolute number of Th17 cells (IL-17 expressing CD4+ T cells) in CNS (EAE mice; [6]): significantly lower
- IL-2 production following TCR stimulation (Jurkat cells): suppressed by iSP1 treatment in a concentration-dependent manner
- abnormal phenotypes in treated mice (mice): did not show any abnormal phenotypes
- spontaneous cell proliferation (EL-4 cells): exhibited suppressed cell proliferation
- STAP-1–ITK interaction (STAP-1–ITK interaction): suppressed
- IL-2 production upon TCR stimulation (murine CD4+ T cells): inhibited in CD4^+ T cells
- stability of cell-penetrating R8 sequence in vivo [2]: unstable and easy to dissociate in vivo
- spontaneous proliferation [3]: did not inhibit
